# ChEMBL document CHEMBL3784921, “Mimicking of Arginine by Functionalized N(ω)-Carbamoylated Arginine As a New Broadly Applicable Approach to Labeled Bioactive Peptides: High Affinity Angiotensin, Neuropeptide Y, Neuropeptide FF, and Neurotensin Receptor Ligands As Examples” (J Med Chem, 2016)
# *1 amine or outer side, *2 acyl side, *3 side chain or, on linkers, in order; H or OH if unused. Where a SMILES comes first, the peptide text is derived from it. Bridges are numbered along the chain shown (N, C = ends). Roman numbers before positions name the chains, in order. [ ]: non-standard residue; d: D form. X1 = CCC(=O)NCCCCNC(=O)/N=C(\N)NCCC[C@H](N[*:1])C(=O)[*:2]; X2 = NCCCCNC(=O)/N=C(\N)NCCC[C@H](N[*:1])C(=O)[*:2]; Suberoyl = O=C(CCCCCCC(=O)[*:2])[*:1]
# Assays:
# [1] = molecular target: T1, Type-1 angiotensin II receptor (Homo sapiens, UniProt P30556); assay: Displacement of [3H]-Angiotensin 2 from human AT1 receptor transfected in CHOK1 cells preincubated for 30 mins with bovine serum albumin followed by radioligand addition by liquid scintillation counting; format: cell-based, CHO-K1
# T1 sequence (P30556 whole entry): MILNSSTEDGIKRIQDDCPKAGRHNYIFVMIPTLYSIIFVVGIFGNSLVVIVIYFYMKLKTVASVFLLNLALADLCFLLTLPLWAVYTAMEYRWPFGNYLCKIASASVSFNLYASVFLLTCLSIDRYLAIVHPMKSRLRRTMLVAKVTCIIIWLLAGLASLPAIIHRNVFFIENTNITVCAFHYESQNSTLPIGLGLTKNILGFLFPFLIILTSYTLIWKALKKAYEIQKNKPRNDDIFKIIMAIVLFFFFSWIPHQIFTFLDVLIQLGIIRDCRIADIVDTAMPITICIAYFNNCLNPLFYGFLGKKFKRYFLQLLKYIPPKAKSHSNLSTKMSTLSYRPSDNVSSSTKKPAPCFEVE
# [2] = molecular target: T1, Type-1 angiotensin II receptor; assay: Displacement of [3H]-Asp-{Nomega-[N-(4-propanoylaminobutyl)aminocarbonyl]}Arg-ValTyr-Ile-His-Pro-Phe-OH Tris(hydrotrifluoroacetate) from human AT1 receptor transfected in CHO cells co-expressing Galpha16-mtAEQ after 2 hrs by liquid scintillation counting; format: cell-based
# [3] = molecular target: T2, Neurotensin receptor type 1 (Homo sapiens, UniProt P30989); assay: biochemical
# [4] = molecular target: T2, Neurotensin receptor type 1; assay: Binding affinity to human NTSR1 receptor transfected in CHO cells co-expressing Galpha16-mtAEQ after 2 hrs by liquid scintillation counting; format: cell-based
# [5] = molecular target: T2, Neurotensin receptor type 1; assay: biochemical; remark: listed apart in the source
# [6] = Chemical stability of compound at 120 uM at pH 7 at 21 degC after 24 to 48 hrs by reversed-phase HPLC analysis; format: physicochemical; details: buffer, pH 7, 120 µM
# Outline: (§1)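 Peptide incubated in phosphate buffer (PBS), pH 7.0, 21 °C, for 24 or 48 h. Remaining intact peptide assessed by reversed-phase HPLC chromatograms.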
# [7] = Chemical stability of compound at 150 uM at pH 7 at 21 degC after 24 to 48 hrs by reversed-phase HPLC analysis; format: physicochemical; details: buffer, pH 7, 150 µM
# Outline: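 Peptide incubated in phosphate buffer (PBS), pH 7.0, 21 °C, for 24 or 48 h. Remaining intact peptide assessed from reversed-phase HPLC chromatograms.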
# [8] = molecular target: T1, Type-1 angiotensin II receptor; assay: biochemical
# [9] = Binding affinity to AT1 receptor natively expressed in rat mesangial cells; format: cell-based
# [10] = Drug degradation in CHO cells expressing human AT1 receptor at 50 uM after 2 hrs by reversed-phase HPLC analysis; format: ADME, cell-based, Cricetulus griseus; details: chinese hamster, read-out: Drug degradation
# Outline: (§2)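 Stability tested under binding-assay conditions for up to 6 h: AT1 ligands with CHO-hAT1 cells and NTSR1 ligands with HT-29 cells. Samples analysed by reversed-phase HPLC chromatography.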
# [11] = Drug degradation in CHO cells expressing human AT1 receptor at 50 uM after 6 hrs by reversed-phase HPLC analysis; format: ADME, cell-based, Cricetulus griseus; details: chinese hamster, read-out: Drug degradation; outline: as §2
# [12] = Chemical stability of compound at 200 uM at pH 7 at 21 degC after 24 to 48 hrs by reversed-phase HPLC analysis; format: physicochemical; details: buffer, pH 7, 200 µM; outline: as §1
# [13] = molecular target: T1, Type-1 angiotensin II receptor; assay: Agonist activity at human AT1 receptor transfected in CHO cells co-expressing Galpha16-mtAEQ assessed as induction of intracellular Ca2+ mobilization by bioluminescence assay; format: functional, cell-based
# [14] = molecular target: T2, Neurotensin receptor type 1; assay: Displacement of [3H]-{Nomega-[N-(4-propanoylaminobutyl)aminocarbonyl]}Arg-Arg-ProTyr-Ile-Leu-OH Tris(hydrotrifluoroacetate) from human NTSR1 transfected in CHO cells co-expressing Galpha16-mtAEQ after 2 hrs by liquid scintillation counting; format: cell-based
# [15] = molecular target: T2, Neurotensin receptor type 1; assay: Displacement of [3H]-{Nomega-[N-(4-propanoylaminobutyl)aminocarbonyl]}Arg-Arg-ProTyr-Ile-Leu-OH Tris(hydrotrifluoroacetate) from NTSR1 in human HT-29 cells after 2 hrs by liquid scintillation counting; format: cell-based
# [16] = Drug degradation in human HT-29 cells at 50 uM after 6 hrs by reversed-phase HPLC analysis; format: ADME, cell-based; details: read-out: Drug degradation; outline: as §2
# [17] = Drug degradation in human HT-29 cells at 50 uM after 2 hrs by reversed-phase HPLC analysis; format: ADME, cell-based; details: read-out: Drug degradation; outline: as §2
# [18] = molecular target: Neurotensin receptor type 2 (Homo sapiens, UniProt O95665); assay: Displacement of [3H]NT(8 to 13 residues) from human NTSR2 expressed in HEK293 cell membranes
# [19] = molecular target: T2, Neurotensin receptor type 1; assay: Agonist activity at NTSR1 in human HT-29 cells assessed as induction of intracellular Ca2+ mobilization by fura-2 dye-based spectrofluorimetric analysis; format: functional, cell-based
# [20] = molecular target: Neuropeptide Y receptor type 4 (Homo sapiens, UniProt P50391); assay: Displacement of S0586[K4]hpp from human NPY4 receptor expressed in CHO cells co-expressing Gqi5-mtAEQ by flow cytometric analysis; format: cell-based
# [21] = molecular target: T3, Neuropeptide FF receptor 2 (Homo sapiens, UniProt Q9Y5X5); assay: Binding affinity to human NPFF2 receptor expressed in CHO cell membranes after 1 hr by liquid scintillation spectrophotometric counting
# [22] = molecular target: T3, Neuropeptide FF receptor 2; assay: Displacement of [3H]EYE from human NPFF2 receptor expressed in CHO cell membranes after 1 hr by liquid scintillation spectrophotometric counting
# T2 sequence (P30989 whole entry): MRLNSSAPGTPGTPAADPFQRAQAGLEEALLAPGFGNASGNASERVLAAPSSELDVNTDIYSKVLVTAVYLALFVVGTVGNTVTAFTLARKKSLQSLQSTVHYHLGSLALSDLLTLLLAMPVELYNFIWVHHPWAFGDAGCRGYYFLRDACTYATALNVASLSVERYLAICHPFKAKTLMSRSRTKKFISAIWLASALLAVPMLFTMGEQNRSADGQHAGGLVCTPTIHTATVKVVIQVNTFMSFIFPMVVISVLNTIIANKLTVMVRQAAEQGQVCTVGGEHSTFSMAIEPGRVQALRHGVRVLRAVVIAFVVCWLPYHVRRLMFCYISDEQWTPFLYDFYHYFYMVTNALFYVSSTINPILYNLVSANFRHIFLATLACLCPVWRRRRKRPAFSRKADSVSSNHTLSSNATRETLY
# Neuropeptide Y receptor type 4, sequence (P50391 whole entry): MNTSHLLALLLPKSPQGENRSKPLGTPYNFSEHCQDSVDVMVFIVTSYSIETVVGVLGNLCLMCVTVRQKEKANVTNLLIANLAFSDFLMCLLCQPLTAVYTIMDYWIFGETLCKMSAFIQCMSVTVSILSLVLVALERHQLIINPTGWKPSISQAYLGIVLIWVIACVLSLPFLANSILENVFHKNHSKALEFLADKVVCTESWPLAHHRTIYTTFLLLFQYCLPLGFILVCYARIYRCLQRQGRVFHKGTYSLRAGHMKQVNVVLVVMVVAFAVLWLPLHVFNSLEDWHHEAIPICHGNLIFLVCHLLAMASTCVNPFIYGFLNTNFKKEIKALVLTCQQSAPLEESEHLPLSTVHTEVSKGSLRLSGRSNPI
# Neurotensin receptor type 2, sequence (O95665 whole entry, the tested form may be a part): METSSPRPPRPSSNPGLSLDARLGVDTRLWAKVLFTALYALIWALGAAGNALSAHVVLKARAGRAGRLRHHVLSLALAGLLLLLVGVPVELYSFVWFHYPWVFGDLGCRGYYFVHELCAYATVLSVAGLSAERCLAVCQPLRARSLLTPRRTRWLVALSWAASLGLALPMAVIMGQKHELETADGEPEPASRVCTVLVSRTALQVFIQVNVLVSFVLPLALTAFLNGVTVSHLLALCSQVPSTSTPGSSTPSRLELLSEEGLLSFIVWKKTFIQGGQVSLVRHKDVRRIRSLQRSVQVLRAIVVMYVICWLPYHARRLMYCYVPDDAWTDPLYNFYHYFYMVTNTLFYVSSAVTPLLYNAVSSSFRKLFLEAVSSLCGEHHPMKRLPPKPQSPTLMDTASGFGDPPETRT
# T3 sequence (Q9Y5X5 whole entry): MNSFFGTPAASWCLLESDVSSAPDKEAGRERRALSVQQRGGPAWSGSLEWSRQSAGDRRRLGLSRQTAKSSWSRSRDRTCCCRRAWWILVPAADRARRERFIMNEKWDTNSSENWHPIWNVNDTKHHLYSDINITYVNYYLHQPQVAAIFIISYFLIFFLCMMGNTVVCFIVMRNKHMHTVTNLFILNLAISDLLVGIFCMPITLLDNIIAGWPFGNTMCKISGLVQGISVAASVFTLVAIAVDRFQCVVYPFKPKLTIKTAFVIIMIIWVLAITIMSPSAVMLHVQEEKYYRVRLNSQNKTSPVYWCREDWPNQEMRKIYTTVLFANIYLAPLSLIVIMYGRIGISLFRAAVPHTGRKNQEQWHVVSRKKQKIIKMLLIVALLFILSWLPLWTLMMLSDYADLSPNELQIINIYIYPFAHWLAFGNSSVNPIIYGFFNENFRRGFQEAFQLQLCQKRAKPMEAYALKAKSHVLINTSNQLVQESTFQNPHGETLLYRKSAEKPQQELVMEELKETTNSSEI
compound,measurement,setting,value
CCOc1nc2cccc(C(=O)O)c2n1Cc1ccc(-c2ccccc2-c2nnn[nH]2)cc1,IC50,[1],0.69 nM
same,IC50,[2],10.7 nM
same,Ki,[2],3.5 nM
O=C(O)C(F)(F)F.O=C(O)C(F)(F)F.O=C(O)C(F)(F)F.[3H]CC([3H])C(=O)NCCCCNC(=O)/N=C(\N)NCCC[C@H](N)C(=O)N[C@@H](CCCNC(=N)N)C(=O)N1CCC[C@H]1C(=O)N[C@@H](Cc1ccc(O)cc1)C(=O)N[C@H](C(=O)N[C@@H](CC(C)C)C(=O)O)[C@@H](C)CC (stereo partly drawn),Kd,[3],0.51 nM
same,Kd,[4],0.58 nM
same,Kd,[5],0.44 nM
CC[C@H](C)[C@H](NC(=O)[C@H](Cc1ccc(O)cc1)NC(=O)[C@@H](NC(=O)[C@H](CCCN/C(N)=N/C(=O)NCCCCNC(=O)CCCCC[n+]1cc(S(=O)(=O)[O-])ccc1/C=C/c1cc2ccc(N(CC)CC)cc2oc1=O)NC(=O)[C@@H](N)CC(=O)O)C(C)C)C(=O)N[C@@H](Cc1cnc[nH]1)C(=O)N1CCC[C@H]1C(=O)N[C@@H](Cc1ccccc1)C(=O)O.O=C(O)C(F)(F)F.O=C(O)C(F)(F)F.O=C(O)C(F)(F)F,Stability,[6],Stable
CC[C@H](C)[C@H](NC(=O)[C@H](Cc1ccc(O)cc1)NC(=O)[C@@H]1CCCN1C(=O)[C@H](CCCNC(=N)N)NC(=O)[C@@H](N)CCCN/C(N)=N/C(=O)NCCCCNC(=O)CCCCC[n+]1cc(S(=O)(=O)[O-])ccc1/C=C/c1cc2ccc(N(CC)CC)cc2oc1=O)C(=O)N[C@@H](CC(C)C)C(=O)O.O=C(O)C(F)(F)F.O=C(O)C(F)(F)F.O=C(O)C(F)(F)F,Stability,[7],Stable
O=C(O)C(F)(F)F.O=C(O)C(F)(F)F.O=C(O)C(F)(F)F.[3H]CC([3H])C(=O)NCCCCNC(=O)/N=C(\N)NCCC[C@H](NC(=O)[C@@H](N)CC(=O)O)C(=O)N[C@H](C(=O)N[C@@H](Cc1ccc(O)cc1)C(=O)N[C@H](C(=O)N[C@@H](Cc1cnc[nH]1)C(=O)N1CCC[C@H]1C(=O)N[C@@H](Cc1ccccc1)C(=O)O)[C@@H](C)CC)C(C)C (stereo partly drawn),Kd,[8],0.94 nM
same,Kd,[9],1.5 nM
CCC(=O)NCCOCCOCCNC(=O)/N=C(\N)NCCC[C@H](NC(=O)[C@@H](N)CC(=O)O)C(=O)N[C@H](C(=O)N[C@@H](Cc1ccc(O)cc1)C(=O)N[C@H](C(=O)N[C@@H](Cc1cnc[nH]1)C(=O)N1CCC[C@H]1C(=O)N[C@@H](Cc1ccccc1)C(=O)O)[C@@H](C)CC)C(C)C,"metabolised at 2 h, 50 µM",[10],< 5.5%
CC[C@H](C)[C@H](NC(=O)[C@H](Cc1ccc(O)cc1)NC(=O)[C@@H]1CCCN1C(=O)[C@H](CCCNC(=N)N)NC(=O)[C@@H](N)CCCN/C(N)=N/C(=O)NCCCCNC(=O)CCCCCN1\C(=C/C=C/C=C/C2=[N+](C)c3ccccc3C2(C)C)C(C)(C)c2ccccc21)C(=O)N[C@@H](CC(C)C)C(=O)O.O=C(O)C(F)(F)F.O=C(O)C(F)(F)F.O=C(O)C(F)(F)F.O=C(O)C(F)(F)F.[Br-],Stability,[7],Stable
CC[C@H](C)[C@H](NC(=O)[C@H](Cc1ccc(O)cc1)NC(=O)[C@@H](NC(=O)[C@H](CCCN/C(N)=N/C(=O)NCCCCNC(=O)CCCCCN1\C(=C/C=C/C=C/C2=[N+](C)c3ccccc3C2(C)C)C(C)(C)c2ccccc21)NC(=O)[C@@H](N)CC(=O)O)C(C)C)C(=O)N[C@@H](Cc1cnc[nH]1)C(=O)N1CCC[C@H]1C(=O)N[C@@H](Cc1ccccc1)C(=O)O.O=C(O)C(F)(F)F.O=C(O)C(F)(F)F.O=C(O)C(F)(F)F.O=C(O)C(F)(F)F.[Br-],Stability,[6],Stable
CCC(=O)NCCCCNC(=O)/N=C(\N)NCCC[C@H](NC(=O)[C@@H](N)CC(=O)O)C(=O)N[C@H](C(=O)N[C@@H](Cc1ccc(O)cc1)C(=O)N[C@H](C(=O)N[C@@H](Cc1cnc[nH]1)C(=O)N1CCC[C@H]1C(=O)N[C@@H](Cc1ccccc1)C(=O)O)[C@@H](C)CC)C(C)C.O=C(O)C(F)(F)F.O=C(O)C(F)(F)F.O=C(O)C(F)(F)F (H-D[X1]VYIHPF-OH),"metabolised at 2 h, 50 µM",[10],< 5.5%
same,"metabolised at 6 h, 50 µM",[11],< 2%
same,Stability,[12],Stable
same,IC50,[2],2.19 nM
same,Ki,[2],0.71 nM
same,EC50,[13],1.1 nM
CCC(=O)NCCCCNC(=O)/N=C(\N)NCCC[C@H](N)C(=O)N[C@@H](CCCNC(=N)N)C(=O)N1CCC[C@H]1C(=O)N[C@@H](Cc1ccc(O)cc1)C(=O)N[C@H](C(=O)N[C@@H](CC(C)C)C(=O)O)[C@@H](C)CC.O=C(O)C(F)(F)F.O=C(O)C(F)(F)F.O=C(O)C(F)(F)F (H-[X1]RPYIL-OH),Ki,[14],0.63 nM
same,Stability,[12],Stable
same,IC50,[15],1.35 nM
same,Ki,[15],0.47 nM
same,"metabolised at 6 h, 50 µM",[16],< 4%
same,"metabolised at 2 h, 50 µM",[17],< 4%
same,Ki,[18],2.5 nM
same,EC50,[19]; read-out: EC50,2 nM
CC[C@H](C)[C@H](NC(=O)[C@H](Cc1ccc(O)cc1)NC(=O)[C@@H]1CCCN1C(=O)[C@H](CCCNC(=N)N)NC(=O)[C@@H](N)CCCN/C(N)=N/C(=O)NCCCCN)C(=O)N[C@@H](CC(C)C)C(=O)O.O=C(O)C(F)(F)F.O=C(O)C(F)(F)F.O=C(O)C(F)(F)F.O=C(O)C(F)(F)F (H-[X2]RPYIL-OH),Ki,[14],0.69 nM
same,Stability,[12],Stable
same,IC50,[15],1.35 nM
same,Ki,[15],0.47 nM
same,Ki,[18],0.74 nM
same,EC50,[19]; read-out: EC50,1.7 nM
same,EC50,[19]; read-out: pEC50 (converted),1.55 nM
CCC(=O)NCCCCNC(=O)/N=C(\N)NCCC[C@H](NC(=O)[C@H](Cc1ccc(O)cc1)NC(=O)CCCCCCC(=O)N[C@@H](Cc1ccc(O)cc1)C(=O)N[C@@H](CCCNC(=N)N)C(=O)N[C@@H](CC(C)C)C(=O)N[C@@H](CCCNC(=N)N)C(=O)N[C@@H](Cc1ccc(O)cc1)C(N)=O)C(=O)N[C@@H](CC(C)C)C(=O)N[C@@H](CCCNC(=N)N)C(=O)N[C@@H](Cc1ccc(O)cc1)C(N)=O (I: Y[X1]LRY-NH2 / II: YRLRY-NH2; linker I:N-II:N via Suberoyl),Ki,[20],3.6 nM
CC(C)C[C@H](NC(=O)[C@H](CCCNC(=N)N)NC(=O)[C@H](Cc1ccc(O)cc1)NC(=O)CCCCCCC(=O)N[C@@H](Cc1ccc(O)cc1)C(=O)N[C@@H](CCCN/C(N)=N/C(=O)NCCCCN)C(=O)N[C@@H](CC(C)C)C(=O)N[C@@H](CCCNC(=N)N)C(=O)N[C@@H](Cc1ccc(O)cc1)C(N)=O)C(=O)N[C@@H](CCCNC(=N)N)C(=O)N[C@@H](Cc1ccc(O)cc1)C(N)=O (I: Y[X2]LRY-NH2 / II: YRLRY-NH2; linker I:N-II:N via Suberoyl),Ki,[20],1.5 nM
H-EYWSLAAPQRF-NH2,Kd,[21],0.54 nM
same,Ki,[22],0.53 nM
